Data published in ChEMBL document CHEMBL1909506, “Synthesis and anti-tumor activities of N'-benzylidene-2-(4-oxothieno[2,3-d]pyrimidin-3(4H)-yl)acetohydrazone derivatives” (Bioorg Med Chem Lett, 2011).
Active and inactive are the calls of the source. The rule behind the calls is not given here.

Each compound was assayed on A549 (assay: Cytotoxicity against human A549 cells assessed as growth inhibition at 20 uM after 48 hrs by MTT assay). Conditions: not given.
Format: functional
Summary of the method: (§1)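 Single-concentration screen at 20 µM. Cell growth inhibition read by standard MTT assay after 48 h treatment and expressed as inhibition ratio.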
In the case of `O=C(Cn1cnc2sc3c(c2c1=O)CCCCC3)N/N=C/c1ccc(O)cc1`, the “growth inhibition (GI)” value is reported as “inactive”.
In the case of `O=C(Cn1cnc2scc(-c3ccccc3)c2c1=O)N/N=C/c1ccc(Cl)c(F)c1`, the “growth inhibition (GI)” value is reported as “inactive”.

Same assay, conditions: A549, 48 h, read-out: GI
With `O=C(Cn1cnc2sc3c(c2c1=O)CCCCC3)N/N=C/c1ccccc1O` the inhibition of growth at 20 µM was 29%.
`O=C(Cn1cnc2sc3c(c2c1=O)CCCC3)N/N=C/c1ccc(Cl)c(F)c1` gave an inhibition of growth at 20 µM of 26%.
`Cc1cc(-c2csc3ncn(CC(=O)N/N=C/c4ccccc4O)c(=O)c23)ccc1Cl` showed an inhibition of growth at 20 µM of 35%.
`O=C(Cn1cnc2sc3c(c2c1=O)CCCC3)N/N=C/c1ccc(Cl)c([N+](=O)[O-])c1` showed an inhibition of growth at 20 µM of 10%.
`O=C(Cn1cnc2scc(-c3ccccc3)c2c1=O)N/N=C/c1ccccc1O` was tested, and the inhibition of growth at 20 µM was 26%.
`O=C(Cn1cnc2scc(-c3ccc4ccccc4c3)c2c1=O)N/N=C/c1ccccc1O` showed an inhibition of growth at 20 µM of 44%.
With `O=C(Cn1cnc2sc3c(c2c1=O)CCCC3)N/N=C/c1ccc(C(F)(F)F)cc1` the inhibition of growth at 20 µM was 23%.
`N#Cc1ccc(/C=N/NC(=O)Cn2cnc3sc4c(c3c2=O)CCCCC4)cc1` showed an inhibition of growth at 20 µM of 10%.
With `O=C(Cn1cnc2scc(-c3ccc(Cl)cc3)c2c1=O)N/N=C/c1ccccc1O` the inhibition of growth at 20 µM was 48%.
`O=C(Cn1cnc2sc3c(c2c1=O)CCC3)N/N=C/c1ccc(Cl)c(F)c1` gave an inhibition of growth at 20 µM of 47%.
`O=C(Cn1cnc2sc3c(c2c1=O)CCC3)N/N=C/c1ccccc1O` was tested, and the inhibition of growth at 20 µM was 22%.
Work on `O=C(Cn1cnc2sc3c(c2c1=O)CCC3)N/N=C/c1ccc(O)cc1` yielded an inhibition of growth at 20 µM of 27%.
Work on `Cc1csc2ncn(CC(=O)N/N=C/c3ccc(Cl)c([N+](=O)[O-])c3)c(=O)c12` yielded an inhibition of growth at 20 µM of 13%.
For `O=C(Cn1cnc2sc3c(c2c1=O)CCCCC3)N/N=C/c1ccc(Cl)c(F)c1`, the inhibition of growth at 20 µM was 43%.

The compounds below were run on HeLa (assay: Cytotoxicity against human HeLa cells assessed as growth inhibition at 20 uM after 48 hrs by MTT assay). Conditions: not given.
Format: functional
Summary of the method: as §1
For `O=C(Cn1cnc2sc3c(c2c1=O)CCCCC3)N/N=C/c1ccc(O)cc1`, the “growth inhibition (GI)” value was “inactive”.
In the case of `O=C(Cn1cnc2scc(-c3ccccc3)c2c1=O)N/N=C/c1ccc(Cl)c(F)c1`, the “growth inhibition (GI)” value is reported as “inactive”.

Same assay, conditions: read-out: GI
`O=C(Cn1cnc2sc3c(c2c1=O)CCCCC3)N/N=C/c1ccccc1O` showed an inhibition of growth at 20 µM of 36%.
`O=C(Cn1cnc2sc3c(c2c1=O)CCCC3)N/N=C/c1ccc(Cl)c(F)c1` was tested, and the inhibition of growth at 20 µM was 41%.
With `Cc1cc(-c2csc3ncn(CC(=O)N/N=C/c4ccccc4O)c(=O)c23)ccc1Cl` the inhibition of growth at 20 µM was 33%.
For `O=C(Cn1cnc2sc3c(c2c1=O)CCCC3)N/N=C/c1ccc(Cl)c([N+](=O)[O-])c1`, the inhibition of growth at 20 µM was 27%.
`O=C(Cn1cnc2scc(-c3ccccc3)c2c1=O)N/N=C/c1ccccc1O` gave an inhibition of growth at 20 µM of 31%.
For `O=C(Cn1cnc2scc(-c3ccc4ccccc4c3)c2c1=O)N/N=C/c1ccccc1O`, the inhibition of growth at 20 µM was 22%.
With `O=C(Cn1cnc2sc3c(c2c1=O)CCCC3)N/N=C/c1ccc(C(F)(F)F)cc1` the inhibition of growth at 20 µM was 34%.
`N#Cc1ccc(/C=N/NC(=O)Cn2cnc3sc4c(c3c2=O)CCCCC4)cc1` gave an inhibition of growth at 20 µM of 11%.
Compound `O=C(Cn1cnc2scc(-c3ccc(Cl)cc3)c2c1=O)N/N=C/c1ccccc1O` has an inhibition of growth at 20 µM of 43%.
Work on `O=C(Cn1cnc2sc3c(c2c1=O)CCC3)N/N=C/c1ccc(Cl)c(F)c1` yielded an inhibition of growth at 20 µM of 54%.
Compound `O=C(Cn1cnc2sc3c(c2c1=O)CCC3)N/N=C/c1ccccc1O` has an inhibition of growth at 20 µM of 23%.
Compound `O=C(Cn1cnc2sc3c(c2c1=O)CCC3)N/N=C/c1ccc(O)cc1` has an inhibition of growth at 20 µM of 29%.
`Cc1csc2ncn(CC(=O)N/N=C/c3ccc(Cl)c([N+](=O)[O-])c3)c(=O)c12` was tested, and the inhibition of growth at 20 µM was 18%.
`O=C(Cn1cnc2sc3c(c2c1=O)CCCCC3)N/N=C/c1ccc(Cl)c(F)c1` gave an inhibition of growth at 20 µM of 50%.

These compounds were tested against Induced myeloid leukemia cell differentiation protein Mcl-1 (Homo sapiens) (UniProt Q07820) (assay: Inhibition of mouse/human MCL1 expressed in Escherichia coli BL21 at 1 uM to 50 uM using FAM-labeled Bid-BH3 as tracer by fluorescence polarization assay). Conditions: not given.
With `O=C(Cn1cnc2sc3c(c2c1=O)CCCCC3)N/N=C/c1ccccc1O` the inhibition was “inactive”.
`O=C(Cn1cnc2sc3c(c2c1=O)CCCC3)N/N=C/c1ccc(Cl)c(F)c1` was tested, and the inhibition was “inactive”.
For `Cc1cc(-c2csc3ncn(CC(=O)N/N=C/c4ccccc4O)c(=O)c23)ccc1Cl`, the inhibition was “inactive”.
`O=C(Cn1cnc2sc3c(c2c1=O)CCCC3)N/N=C/c1ccc(Cl)c([N+](=O)[O-])c1` was tested, and the inhibition was “inactive”.
In the case of `O=C(Cn1cnc2scc(-c3ccccc3)c2c1=O)N/N=C/c1ccccc1O`, the inhibition is reported as “inactive”.
In the case of `O=C(Cn1cnc2scc(-c3ccc4ccccc4c3)c2c1=O)N/N=C/c1ccccc1O`, the inhibition is reported as “inactive”.
`O=C(Cn1cnc2sc3c(c2c1=O)CCCC3)N/N=C/c1ccc(C(F)(F)F)cc1` was tested, and the inhibition was “inactive”.
For `N#Cc1ccc(/C=N/NC(=O)Cn2cnc3sc4c(c3c2=O)CCCCC4)cc1`, the inhibition was “inactive”.
For `O=C(Cn1cnc2scc(-c3ccc(Cl)cc3)c2c1=O)N/N=C/c1ccccc1O`, the inhibition was “inactive”.
`O=C(Cn1cnc2sc3c(c2c1=O)CCC3)N/N=C/c1ccc(Cl)c(F)c1` was tested, and the inhibition was “inactive”.
For `O=C(Cn1cnc2sc3c(c2c1=O)CCC3)N/N=C/c1ccccc1O`, the inhibition was “inactive”.
`O=C(Cn1cnc2sc3c(c2c1=O)CCC3)N/N=C/c1ccc(O)cc1` was tested, and the inhibition was “inactive”.
For `Cc1csc2ncn(CC(=O)N/N=C/c3ccc(Cl)c([N+](=O)[O-])c3)c(=O)c12`, the inhibition was “inactive”.
`O=C(Cn1cnc2sc3c(c2c1=O)CCCCC3)N/N=C/c1ccc(Cl)c(F)c1` was tested, and the inhibition was “inactive”.
In the case of `O=C(Cn1cnc2sc3c(c2c1=O)CCCCC3)N/N=C/c1ccc(O)cc1`, the inhibition is reported as “inactive”.
In the case of `O=C(Cn1cnc2scc(-c3ccccc3)c2c1=O)N/N=C/c1ccc(Cl)c(F)c1`, the inhibition is reported as “inactive”.

What follows are compounds tested on MDA-MB-231 (assay: Cytotoxicity against human MDA-MB-231 cells assessed as growth inhibition at 20 uM after 48 hrs by MTT assay). Conditions: not given.
Format: functional
Summary of the method: as §1
In the case of `O=C(Cn1cnc2sc3c(c2c1=O)CCCCC3)N/N=C/c1ccc(O)cc1`, the “growth inhibition (GI)” value is reported as “inactive”.
`O=C(Cn1cnc2scc(-c3ccccc3)c2c1=O)N/N=C/c1ccc(Cl)c(F)c1` was tested, and the “growth inhibition (GI)” value was “inactive”.

Same assay, conditions: MDA-MB-231, 48 h, read-out: GI
In the case of `O=C(Cn1cnc2sc3c(c2c1=O)CCCCC3)N/N=C/c1ccccc1O`, the inhibition of growth at 20 µM is reported as 40%.
`O=C(Cn1cnc2sc3c(c2c1=O)CCCC3)N/N=C/c1ccc(Cl)c(F)c1` was tested, and the inhibition of growth at 20 µM was 39%.
In the case of `Cc1cc(-c2csc3ncn(CC(=O)N/N=C/c4ccccc4O)c(=O)c23)ccc1Cl`, the inhibition of growth at 20 µM is reported as 37%.
`O=C(Cn1cnc2sc3c(c2c1=O)CCCC3)N/N=C/c1ccc(Cl)c([N+](=O)[O-])c1` was tested, and the inhibition of growth at 20 µM was 38%.
`O=C(Cn1cnc2scc(-c3ccccc3)c2c1=O)N/N=C/c1ccccc1O` showed an inhibition of growth at 20 µM of 30%.
`O=C(Cn1cnc2scc(-c3ccc4ccccc4c3)c2c1=O)N/N=C/c1ccccc1O` gave an inhibition of growth at 20 µM of 36%.
For `O=C(Cn1cnc2sc3c(c2c1=O)CCCC3)N/N=C/c1ccc(C(F)(F)F)cc1`, the inhibition of growth at 20 µM was 30%.
With `N#Cc1ccc(/C=N/NC(=O)Cn2cnc3sc4c(c3c2=O)CCCCC4)cc1` the inhibition of growth at 20 µM was 14%.
`O=C(Cn1cnc2scc(-c3ccc(Cl)cc3)c2c1=O)N/N=C/c1ccccc1O` showed an inhibition of growth at 20 µM of 39%.
In the case of `O=C(Cn1cnc2sc3c(c2c1=O)CCC3)N/N=C/c1ccc(Cl)c(F)c1`, the inhibition of growth at 20 µM is reported as 29%.
`O=C(Cn1cnc2sc3c(c2c1=O)CCC3)N/N=C/c1ccccc1O` gave an inhibition of growth at 20 µM of 36%.
With `O=C(Cn1cnc2sc3c(c2c1=O)CCC3)N/N=C/c1ccc(O)cc1` the inhibition of growth at 20 µM was 25%.
In the case of `Cc1csc2ncn(CC(=O)N/N=C/c3ccc(Cl)c([N+](=O)[O-])c3)c(=O)c12`, the inhibition of growth at 20 µM is reported as 13%.
Compound `O=C(Cn1cnc2sc3c(c2c1=O)CCCCC3)N/N=C/c1ccc(Cl)c(F)c1` has an inhibition of growth at 20 µM of 28%.
